In brackets after ≈: the same amount, converted by molar mass.
Tests used:
[1] = tested on: Mycobacterium tuberculosis; assay: Antimycobacterial activity against Mycobacterium tuberculosis H37Rv ATCC 27294 after 28 days by colony forming unit determination; type: functional; conditions: H37Rv ATCC 27294, 672 h
How it was run: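 Compounds added to Sula liquid medium as DMSO solutions (DMSO at most 2%), incubated at 37 °C for 28 days. MIC is the lowest concentration giving visible growth inhibition. Activity was confirmed by CFU counts after subculture onto drug-free Löwenstein-Jensen solid medium.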

[2] = Selectivity index, ratio of IC50 for human HepG2 cells to MIC for Mycobacterium tuberculosis H37Rv ATCC 27294; type: functional
[3] = tested on: Mycobacterium avium; assay: Antimycobacterial activity against Mycobacterium avium CNTC 330/88 after 14 days; type: functional; conditions: CNTC 330/88, 336 h
[4] = tested on: Mycobacterium avium; assay: Antimycobacterial activity against Mycobacterium avium CNTC 330/88 after 21 days; type: functional; conditions: CNTC 330/88, 504 h
[5] = tested on: Mycobacterium kansasii; assay: Antimycobacterial activity against Mycobacterium kansasii CNTC My 235/80 after 7 days; type: functional; conditions: CNTC My 235/80, 168 h
[6] = tested on: Mycobacterium kansasii; assay: Antimycobacterial activity against Mycobacterium kansasii CNTC My 235/80 after 14 days; type: functional; conditions: CNTC My 235/80, 336 h
[7] = tested on: Mycobacterium kansasii; assay: Antimycobacterial activity against Mycobacterium kansasii CNTC My 235/80 after 21 days; type: functional; conditions: CNTC My 235/80, 504 h
[8] = tested on: Mycobacterium kansasii; assay: Antimycobacterial activity against Mycobacterium kansasii CNTC 6509/96 after 7 days; type: functional; conditions: CNTC 6509/96, 168 h
[9] = tested on: Mycobacterium kansasii; assay: Antimycobacterial activity against Mycobacterium kansasii CNTC 6509/96 after 14 days; type: functional; conditions: CNTC 6509/96, 336 h
[10] = tested on: Mycobacterium kansasii; assay: Antimycobacterial activity against Mycobacterium kansasii CNTC 6509/96 after 21 days; type: functional; conditions: CNTC 6509/96, 504 h
[11] = tested on: HepG2; assay: Cytotoxicity against human HepG2 cells measured after overnight incubation by MTT assay; type: cell-based
How it was run: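 HepG2 cells in phenol-red-free RPMI-1640 with 10% FCS, 2 mM L-glutamine and gentamycin, seeded at 5 × 10³ per well. After 24 h at 37 °C, cells were exposed overnight to compound in serum-free medium. MTT (2 mg/mL) for 4 h, formazan dissolved in DMSO, read as OD540 minus OD620. % cytotoxicity versus untreated controls; IC50 taken from dose-response curves. Two independent experiments, 4–8 parallel measurements.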

[12] = tested on: PBMC; assay: Cytotoxicity against human PBMC measured after overnight incubation by MTT assay; type: cell-based
How it was run: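 Freshly prepared human PBMC in phenol-red-free RPMI-1640 with 10% FCS, 2 mM L-glutamine and gentamycin, 2.0 × 10⁵ cells per well. After 24 h at 37 °C, overnight compound exposure in serum-free medium. MTT for 4 h, formazan in DMSO, OD540 minus OD620. % cytotoxicity versus controls; IC50 from dose-response curves. Two independent experiments.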

[13] = tested on: SH-SY5Y; assay: Cytotoxicity against human SH-SY5Y cells measured after overnight incubation by MTT assay; type: cell-based
How it was run: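 SH-SY5Y neuroblastoma cells in phenol-red-free DMEM with 10% FCS, 2 mM L-glutamine, gentamycin and 1% NEAA, 7.5 × 10³ per well. After 24 h at 37 °C, overnight compound exposure in serum-free medium. MTT readout (OD540 minus OD620) against untreated controls; IC50 from dose-response curves. Two independent experiments.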

Row | SMILES | MIC [1] | Selectivity Index [2] | MIC [3] | MIC [4] | MIC [5] | MIC [6] | MIC [7] | MIC [8] | MIC [9] | MIC [10] | IC50 [11] | IC50 [12] | IC50 [13]
1 | O=C(N/N=C/N1CCN(c2cc3c(cc2F)c(=O)c(C(=O)O)cn3C2CC2)CC1)c1ccc(C(F)(F)F)cc1 | 1 µg/mL (≈ 1.83 µM) | 189.21 | 32 µM (≈ 17.5 µg/mL) | 62.5 µM (≈ 34.1 µg/mL) | 2 µM (≈ 1.09 µg/mL) | 2 µM (≈ 1.09 µg/mL) | 4 µM (≈ 2.18 µg/mL) | 1 µM (≈ 0.545 µg/mL) | 1 µM (≈ 0.545 µg/mL) | 2 µM (≈ 1.09 µg/mL) | 347 µM | 347 µM | 
2 | O=C(N/N=C/Nc1ccc(C(=O)O)c(O)c1)c1ccc(C(F)(F)F)cc1 | 4 µg/mL (≈ 10.9 µM) |  | 32 µM (≈ 11.8 µg/mL) | 125 µM (≈ 45.9 µg/mL) | 62.5 µM (≈ 23 µg/mL) | 125 µM (≈ 45.9 µg/mL) | 250 µM (≈ 91.8 µg/mL) | 62.5 µM (≈ 23 µg/mL) | 62.5 µM (≈ 23 µg/mL) | 125 µM (≈ 45.9 µg/mL) |  |  | 
3 | O=C(O)c1cn(C2CC2)c2cc(N3CCNCC3)c(F)cc2c1=O [CIPROFLOXACIN] | 0.5 µg/mL (≈ 1.51 µM) | 333.33 | 62.5 µM (≈ 20.7 µg/mL) | 62.5 µM (≈ 20.7 µg/mL) | 1 µM (≈ 0.331 µg/mL) | 2 µM (≈ 0.663 µg/mL) | 2 µM (≈ 0.663 µg/mL) | 1 µM (≈ 0.331 µg/mL) | 1 µM (≈ 0.331 µg/mL) | 2 µM (≈ 0.663 µg/mL) | > 500 µM | > 500 µM | > 500 µM
4 | NNC(=O)c1ccncc1 [ISONIAZID] | 0.01 µg/mL (≈ 0.0729 µM) |  | > 250 µM | > 250 µM | 250 µM (≈ 34.3 µg/mL) | > 250 µM | > 250 µM | 2 µM (≈ 0.274 µg/mL) | 4 µM (≈ 0.549 µg/mL) | 4 µM (≈ 0.549 µg/mL) | > 1000 µM | 4670 µM | 
5 | O=C(N/N=C/N1CCN(c2cc3c(cc2F)c(=O)c(C(=O)O)cn3C2CC2)CC1)c1cccc(F)c1 | 1 µg/mL (≈ 2.02 µM) | 402.38 | 125 µM (≈ 61.9 µg/mL) | 250 µM (≈ 124 µg/mL) | 4 µM (≈ 1.98 µg/mL) | 4 µM (≈ 1.98 µg/mL) | 8 µM (≈ 3.96 µg/mL) | 4 µM (≈ 1.98 µg/mL) | 4 µM (≈ 1.98 µg/mL) | 4 µM (≈ 1.98 µg/mL) | > 812 µM | > 305 µM | 
6 | O=C(N/N=C/Nc1ccc(C(=O)O)c(O)c1)c1ccc(F)cc1 | 4 µg/mL (≈ 12.6 µM) |  | 32 µM (≈ 10.2 µg/mL) | 125 µM (≈ 39.7 µg/mL) | 32 µM (≈ 10.2 µg/mL) | 62.5 µM (≈ 19.8 µg/mL) | 62.5 µM (≈ 19.8 µg/mL) | 32 µM (≈ 10.2 µg/mL) | 32 µM (≈ 10.2 µg/mL) | 32 µM (≈ 10.2 µg/mL) |  |  | 
7 | CCn1cc(C(=O)O)c(=O)c2cc(F)c(N3CCN(/C=N/NC(=O)c4ccc(C(F)(F)F)cc4)CC3)cc21 | 5 µg/mL (≈ 9.37 µM) | 3.98 | 500 µM (≈ 267 µg/mL) | 500 µM (≈ 267 µg/mL) | 2 µM (≈ 1.07 µg/mL) | 4 µM (≈ 2.13 µg/mL) | 8 µM (≈ 4.27 µg/mL) | 2 µM (≈ 1.07 µg/mL) | 4 µM (≈ 2.13 µg/mL) | 8 µM (≈ 4.27 µg/mL) | > 37.3 µM | 262 µM | 107 µM
8 | CCn1cc(C(=O)O)c(=O)c2cc(F)c(N3CCN(/C=N/NC(=O)c4cccc(F)c4)CC3)cc21 | 6 µg/mL (≈ 12.4 µM) | 31.67 | 125 µM (≈ 60.4 µg/mL) | 250 µM (≈ 121 µg/mL) | 16 µM (≈ 7.74 µg/mL) | 32 µM (≈ 15.5 µg/mL) | 62.5 µM (≈ 30.2 µg/mL) | 16 µM (≈ 7.74 µg/mL) | 16 µM (≈ 7.74 µg/mL) | 32 µM (≈ 15.5 µg/mL) | > 393 µM | > 393 µM | > 430 µM
9 | O=C(N/N=C/N1CCN(c2cc3c(cc2F)c(=O)c(C(=O)O)cn3C2CC2)CC1)c1cccc(C(F)(F)F)c1 | 2 µg/mL (≈ 3.67 µM) | 87.79 | 250 µM (≈ 136 µg/mL) | 250 µM (≈ 136 µg/mL) | 2 µM (≈ 1.09 µg/mL) | 2 µM (≈ 1.09 µg/mL) | 4 µM (≈ 2.18 µg/mL) | 1 µM (≈ 0.545 µg/mL) | 1 µM (≈ 0.545 µg/mL) | 2 µM (≈ 1.09 µg/mL) | > 322 µM | > 322 µM | 
